# According to ChEMBL document CHEMBL2069278, “Novel substituted benzothiophene and thienothiophene carboxanilides and quinolones: synthesis, photochemical synthesis, DNA-binding properties, antitumor evaluation and 3D-derived QSAR analysis” (J Med Chem, 2012):
# Activity calls are given as the source filed them. No cut-off for these calls is given here.
# Tests used:
# [1] = test system: MOLT-4; assay: Cytotoxicity against human MOLT4 cells after 72 hrs by MTT assay; assay type: functional, cell-based; settings: MOLT-4, 72 h
# In short: (§1)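 Cells seeded on day 0 at 1 × 10^4 to 3 × 10^4 cells/mL (adherent lines in DMEM, MOLT-4 in suspension in RPMI, 10% FBS, 37 °C, 5% CO2); 10-fold dilutions 10−8–10−4 M for 72 h; MTT, OD 570 nm; percentage growth versus time-zero and control; IC50 by linear regression; quadruplicate, at least two experiments.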
# [2] = test system: HCT-116; assay: Cytotoxicity against human HCT116 cells after 72 hrs by MTT assay; assay type: functional, cell-based; settings: HCT-116, 72 h; in short: as §1
# [3] = test system: SW-620; assay: Cytotoxicity against human SW620 cells after 72 hrs by MTT assay; assay type: functional, cell-based; settings: SW-620, 72 h; in short: as §1
# [4] = test system: MCF7; assay: Cytotoxicity against human MCF7 cells after 72 hrs by MTT assay; assay type: functional, cell-based; settings: MCF7, 72 h; in short: as §1
# [5] = test system: NCI-H460; assay: Cytotoxicity against human H460 cells after 72 hrs by MTT assay; assay type: functional, cell-based; settings: NCI-H460, 72 h; in short: as §1
# [6] = test system: Nucleic Acid; assay: Binding affinity to calf thymus DNA assessed as DNA intercalation at 50 uM by circular dichroism spectra analysis; assay type: nucleic-acid assay; settings: Bos taurus
# In short: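 CD: 50 μM compound with 200 μM CT-DNA in BPE buffer, alone or plus 10 or 100 mM NaCl; spectra 480–230 nm, 10 mm quartz cell, 20 °C; compound without DNA as control for intrinsic CD.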
# [7] = target: T1, DNA topoisomerase 1 (Homo sapiens) (UniProt P11387); assay: Inhibition of human topoisomerase 1-mediated supercoiled pUC19 plasmid DNA relaxation at 10 uM incubated for 45 mins followed by enzyme addition measured after 30 mins by agarose gel electrophoresis
# T1 sequence (whole entry): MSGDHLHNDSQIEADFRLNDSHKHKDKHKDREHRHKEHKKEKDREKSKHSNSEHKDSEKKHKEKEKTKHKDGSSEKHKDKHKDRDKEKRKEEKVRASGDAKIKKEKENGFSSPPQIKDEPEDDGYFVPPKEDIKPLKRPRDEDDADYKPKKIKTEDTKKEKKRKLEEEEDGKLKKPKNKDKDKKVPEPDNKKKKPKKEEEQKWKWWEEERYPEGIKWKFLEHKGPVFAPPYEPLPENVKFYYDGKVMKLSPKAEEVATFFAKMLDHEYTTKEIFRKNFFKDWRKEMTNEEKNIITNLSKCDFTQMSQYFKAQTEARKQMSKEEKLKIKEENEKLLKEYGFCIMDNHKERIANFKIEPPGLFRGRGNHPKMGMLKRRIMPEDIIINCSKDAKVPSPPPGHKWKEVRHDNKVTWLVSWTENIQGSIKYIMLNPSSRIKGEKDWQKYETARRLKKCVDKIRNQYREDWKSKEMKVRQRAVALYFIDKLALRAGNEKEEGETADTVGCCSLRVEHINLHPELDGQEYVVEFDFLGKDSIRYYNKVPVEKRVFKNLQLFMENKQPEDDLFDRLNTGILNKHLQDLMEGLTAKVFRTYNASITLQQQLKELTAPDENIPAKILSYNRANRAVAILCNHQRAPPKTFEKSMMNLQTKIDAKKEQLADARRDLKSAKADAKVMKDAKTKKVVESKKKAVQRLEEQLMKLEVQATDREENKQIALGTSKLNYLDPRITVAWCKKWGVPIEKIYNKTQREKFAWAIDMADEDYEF
# In short: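 Graded compound concentrations preincubated with supercoiled pUC19, then 4 units human topoisomerase I, 37 °C for 45 min in relaxation buffer; stopped with 0.25% SDS and 250 μg/mL proteinase K, 30 min at 50 °C; 1% agarose gel without ethidium bromide, 2 h at 120 V in TBE, then stained with ethidium bromide.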
# [8] = test system: Nucleic Acid; assay: Binding affinity to radiolabeled Pvu2 DNA after 15 mins by Dnase1 footprinting assay; assay type: nucleic-acid assay
# In short: (§2)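 265 bp EcoRI/PvuII pBluescript fragment, 3′-end labeled with α-[32P]dATP by Klenow. Compounds at increasing concentrations pre-equilibrated with DNA 15 min at 37 °C, then DNase I (final 0.002 unit/mL) in 20 mM NaCl, 2 mM MgCl2, 2 mM MnCl2, pH 7.3, 4 min digestion; products resolved on denaturing 8% polyacrylamide/8 M urea gel, G-track for base positions.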
# [9] = target: DNA topoisomerase 2-alpha (Homo sapiens) (UniProt P11388); assay: Inhibition of human topoisomerase 2-mediated DNA cleavage at 50 uM incubated for 45 mins followed by enzyme addition measured after 30 mins by agarose gel electrophoresis
# Sequence of DNA topoisomerase 2-alpha (Homo sapiens) (P11388 whole entry): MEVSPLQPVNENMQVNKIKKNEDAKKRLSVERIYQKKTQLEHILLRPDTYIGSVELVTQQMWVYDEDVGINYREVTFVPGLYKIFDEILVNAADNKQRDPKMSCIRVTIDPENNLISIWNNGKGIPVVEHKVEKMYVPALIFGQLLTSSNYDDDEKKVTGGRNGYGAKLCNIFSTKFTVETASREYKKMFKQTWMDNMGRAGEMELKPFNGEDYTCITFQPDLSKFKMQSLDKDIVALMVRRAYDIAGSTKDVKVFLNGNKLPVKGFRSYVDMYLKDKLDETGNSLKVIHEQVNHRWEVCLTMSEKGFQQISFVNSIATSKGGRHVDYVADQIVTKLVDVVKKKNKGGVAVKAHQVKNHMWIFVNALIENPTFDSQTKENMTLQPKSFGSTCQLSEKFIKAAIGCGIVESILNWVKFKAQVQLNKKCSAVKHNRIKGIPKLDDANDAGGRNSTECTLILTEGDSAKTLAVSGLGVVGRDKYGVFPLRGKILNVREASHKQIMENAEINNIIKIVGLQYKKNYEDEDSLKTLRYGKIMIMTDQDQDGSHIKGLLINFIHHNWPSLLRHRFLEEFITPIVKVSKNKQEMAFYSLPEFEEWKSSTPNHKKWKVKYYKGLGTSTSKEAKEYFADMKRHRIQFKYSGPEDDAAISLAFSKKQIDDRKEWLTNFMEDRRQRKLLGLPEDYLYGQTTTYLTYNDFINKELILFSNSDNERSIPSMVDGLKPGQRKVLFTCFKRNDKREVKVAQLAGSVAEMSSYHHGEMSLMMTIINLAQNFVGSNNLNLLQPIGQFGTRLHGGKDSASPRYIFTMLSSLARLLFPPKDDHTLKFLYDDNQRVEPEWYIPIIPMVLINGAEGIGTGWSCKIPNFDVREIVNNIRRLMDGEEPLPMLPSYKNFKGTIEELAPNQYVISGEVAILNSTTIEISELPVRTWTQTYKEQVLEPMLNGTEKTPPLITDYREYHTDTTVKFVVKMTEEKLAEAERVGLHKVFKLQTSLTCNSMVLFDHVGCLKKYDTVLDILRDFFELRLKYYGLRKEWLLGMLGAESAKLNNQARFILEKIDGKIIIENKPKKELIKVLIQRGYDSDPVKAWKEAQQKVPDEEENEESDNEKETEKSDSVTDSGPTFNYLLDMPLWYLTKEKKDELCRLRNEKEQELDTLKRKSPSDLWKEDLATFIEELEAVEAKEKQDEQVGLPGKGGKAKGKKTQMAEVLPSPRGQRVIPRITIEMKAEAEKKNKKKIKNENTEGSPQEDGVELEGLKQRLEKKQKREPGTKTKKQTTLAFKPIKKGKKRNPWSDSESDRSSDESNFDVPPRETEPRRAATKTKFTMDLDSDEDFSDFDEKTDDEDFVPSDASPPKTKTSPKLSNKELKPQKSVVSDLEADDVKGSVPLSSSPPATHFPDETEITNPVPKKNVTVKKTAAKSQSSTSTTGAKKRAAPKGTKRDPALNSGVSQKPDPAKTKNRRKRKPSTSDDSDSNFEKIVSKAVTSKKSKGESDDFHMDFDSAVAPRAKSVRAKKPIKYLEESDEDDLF
# In short: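 Compounds (50 μM) incubated with 350 ng supercoiled pUC19 before topoisomerase II addition; gel quantified for percentage poisoning normalized to etoposide at the same concentration.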
# [10] = test system: HCT-116; assay: Induction of cell cycle arrest in human HCT116 cells assessed as accumulation at G1 phase at 1 to 5 uM by propidium iodide based flow cytometry; assay type: functional; settings: TDE = time-dependent effect
# In short: (§3)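 HCT116 cells (2 × 10^5 per well) treated after 24 h with 1 or 5 μM for 24 and 48 h; floating and attached cells pooled, fixed in 70% ethanol, stained with 50 μg/mL propidium iodide plus RNase A; 20 000 events by flow cytometry; phase percentages from DNA histograms; duplicate, repeated at least twice.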
# [11] = test system: HCT-116; assay: Induction of cell cycle arrest in human HCT116 cells assessed as accumulation at G2/M phase at 1 to 5 uM by propidium iodide based flow cytometry; assay type: functional; settings: TDE = time-dependent effect; in short: as §3
# [12] = test system: HCT-116; assay: Induction of cell cycle arrest in human HCT116 cells assessed as accumulation at G1 phase after 24 to 48 hrs by propidium iodide based flow cytometry; assay type: functional; in short: as §3
# [13] = test system: HCT-116; assay: Induction of cell cycle arrest in human HCT116 cells assessed as accumulation at G2/M phase after 24 to 48 hrs by propidium iodide based flow cytometry; assay type: functional; in short: as §3
# [14] = test system: Nucleic Acid; assay: Binding affinity to AT rich site of Pvu2 DNA by densitometric analysis; assay type: nucleic-acid assay; in short: as §2
# [15] = test system: Nucleic Acid; assay: Binding affinity to calf thymus DNA assessed as change in melting temperature at drug/base pair ratio of 0.25 by UV-visible spectrophotometric analysis; assay type: nucleic-acid assay; settings: Bos taurus
# In short: (§4)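 Melting: 20 μM CT-DNA or poly(dAdT)2 alone or with compound (drug/base pair ratio 0.01−0.5) in BPE buffer (6 mM Na2HPO4, 2 mM NaH2PO4, 1 mM EDTA, pH 7.1); A260 read each minute from 20 to 100 °C at 1 °C/min; Tm from midpoint of hyperchromic transition (first-derivative plots); ΔTm = Tm[drug+DNA] − Tm[DNA alone].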
# [16] = test system: Nucleic Acid; assay: Binding affinity to calf thymus DNA assessed as change in melting temperature at drug/base pair ratio of 0.5 by UV-visible spectrophotometric analysis; assay type: nucleic-acid assay; settings: Bos taurus; in short: as §4
# [17] = test system: HCT-116; assay: Induction of cell cycle arrest in human HCT116 cells assessed as accumulation at G1 phase at 5 uM after 24 to 48 hrs by propidium iodide based flow cytometry; assay type: functional; in short: as §3
# [18] = test system: Nucleic Acid; assay: Binding affinity to calf thymus DNA assessed as change in melting temperature at drug/base pair ratio of 0.025 by UV-visible spectrophotometric analysis; assay type: nucleic-acid assay; settings: Bos taurus; in short: as §4
# [19] = test system: Nucleic Acid; assay: Binding affinity to calf thymus DNA assessed as change in melting temperature at drug/base pair ratio of 0.01 by UV-visible spectrophotometric analysis; assay type: nucleic-acid assay; settings: Bos taurus; in short: as §4
# [20] = test system: Nucleic Acid; assay: Binding affinity to Poly (dAdT)2 DNA assessed as change in melting temperature at drug/base pair ratio of 0.01 by UV-visible spectrophotometric analysis; assay type: nucleic-acid assay; in short: as §4
# [21] = test system: Nucleic Acid; assay: Binding affinity to Poly (dAdT)2 DNA assessed as DNA intercalation at 20 uM by circular dichroism spectra analysis; assay type: nucleic-acid assay
# In short: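 CD: compound titrated against poly(dAdT)2, or poly(dAdT)2 titrated with compound from 1 to 200 μM, in BPE buffer (pH 7.1); spectra from 480 to 230 nm in 10 mm quartz cell at 20 °C; peak position and intensity followed.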
# [22] = target: T1, DNA topoisomerase 1 (Homo sapiens); assay: Inhibition of human topoisomerase 1-mediated DNA cleavage at 10 uM incubated for 45 mins followed by enzyme addition measured after 30 mins by agarose gel electrophoresis
# In short: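 Topo I cleavage run like the relaxation assay (pUC19, 4 units human topoisomerase I, 37 °C, 45 min; SDS/proteinase K stop), but samples run on 1% agarose gel containing ethidium bromide; camptothecin 20 μM as poisoning control.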
# [23] = test system: Nucleic Acid; assay: Binding affinity to calf thymus DNA assessed as change in melting temperature at drug/base pair ratio of 0.1 by UV-visible spectrophotometric analysis; assay type: nucleic-acid assay; settings: Bos taurus; in short: as §4
# [24] = test system: Nucleic Acid; assay: Binding affinity to Poly (dAdT)2 DNA assessed as change in melting temperature at drug/base pair ratio of 0.025 by UV-visible spectrophotometric analysis; assay type: nucleic-acid assay; in short: as §4
# [25] = test system: Nucleic Acid; assay: Binding affinity to Poly (dAdT)2 DNA assessed as change in melting temperature at drug/base pair ratio of 0.05 by UV-visible spectrophotometric analysis; assay type: nucleic-acid assay; in short: as §4
# [26] = test system: Nucleic Acid; assay: Binding affinity to Poly (dAdT)2 DNA assessed as change in melting temperature at drug/base pair ratio of 0.1 by UV-visible spectrophotometric analysis; assay type: nucleic-acid assay; in short: as §4
# [27] = test system: Nucleic Acid; assay: Binding affinity to Poly (dAdT)2 DNA assessed as change in melting temperature at drug/base pair ratio of 0.25 by UV-visible spectrophotometric analysis; assay type: nucleic-acid assay; in short: as §4
Activity [6],inhibition [7],Activity [8],inhibition [9],Activity [14],ΔTm [15],ΔTm [16],Compound,IC50 [1],IC50 [2],IC50 [3],IC50 [4],IC50 [5],Activity [10],Activity [11],Activity [12],Activity [13],other results
inactive,Active,Active,Active,inactive,5 °C,6.8 °C,O=C(Nc1ccc(C2=NCCN2)cc1)c1sc2ccccc2c1Cl,2.1 µM,1.8 µM,1.2 µM,1.6 µM,1 µM,tde,tde,Dose-dependent effect,Dose-dependent effect,Activity [17]: Active
Active,Active,Active,Active,Active,23.9 °C,28.4 °C,O=C(Nc1ccc(C2=NCCN2)cc1)c1sc2cc(C3=NCCN3)ccc2c1Cl,1.9 µM,1.7 µM,1.4 µM,1.5 µM,2.6 µM,tde,tde,Dose-dependent effect,Dose-dependent effect,ΔTm [18]: 2 °C; ΔTm [19]: 1 °C; ΔTm [20]: 1 °C; Activity [21]: Active; inhibition [22]: Active; ΔTm [23]: 7.9 °C; ΔTm [24]: 2 °C; ΔTm [25]: 5.9 °C; ΔTm [26]: 18.6 °C; ΔTm [27]: 27.4 °C
